Reference: ChEMBL document CHEMBL4219113, “Pyridazine and pyridazinone derivatives as potent and selective factor XIa inhibitors” (Bioorg Med Chem Lett, 2018)

Tests used:
[1] = test system: Plasma; experiment: Anticoagulant activity in human plasma assessed as increase in activated partial thromboplastin time; type: functional
In short: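 In vitro clotting test in human plasma measuring activated partial thromboplastin time (aPTT). EC1.5x is the concentration that extends aPTT to 1.5-fold.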

[2] = Oral bioavailability in dog at 0.5 mg/kg; type: ADME, organism-based, Canis lupus familiaris; details: in vivo
In short: (§1)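 Dogs received cassette dosing at 0.2–0.5 mg/kg orally and 0.2–0.4 mg/kg intravenously. The iv vehicle was 10% DMAC, 10% EtOH, 10% PG and 70% water. The oral vehicle was 10% EtOH, 70% PEG400 and 20% TPGS.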

[3] = Volume of distribution at steady state in dog at 0.2 to 0.5 mg/kg, po or 0.2 to 0.4 mg/kg, iv administered as cassette dose; type: ADME, organism-based, Canis lupus familiaris; details: in vivo, read-out: Vdss; in short: as §1
[4] = Oral bioavailability in dog at 0.2 to 0.5 mg/kg; type: ADME, organism-based, Canis lupus familiaris; details: in vivo; in short: as §1
[5] = biological target: Coagulation factor XI (Homo sapiens, UniProt P03951); experiment: Inhibition of human factor 11a using pyro-Glu-Pro-Arg-pNA as substrate measured after 10 to 120 mins by spectrophotometric method
Coagulation factor XI, sequence (P03951 19-387 limits assumed): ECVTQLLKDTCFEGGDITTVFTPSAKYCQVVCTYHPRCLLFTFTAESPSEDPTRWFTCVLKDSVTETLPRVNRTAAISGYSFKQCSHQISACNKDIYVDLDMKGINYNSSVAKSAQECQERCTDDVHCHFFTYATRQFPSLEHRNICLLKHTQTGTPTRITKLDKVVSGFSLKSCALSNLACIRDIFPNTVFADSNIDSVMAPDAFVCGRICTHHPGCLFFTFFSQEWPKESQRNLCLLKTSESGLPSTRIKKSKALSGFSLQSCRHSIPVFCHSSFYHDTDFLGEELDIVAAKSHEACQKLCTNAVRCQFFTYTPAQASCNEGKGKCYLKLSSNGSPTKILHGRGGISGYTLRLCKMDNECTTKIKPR
Coagulation factor XI, sequence (P03951 388-625 limits assumed): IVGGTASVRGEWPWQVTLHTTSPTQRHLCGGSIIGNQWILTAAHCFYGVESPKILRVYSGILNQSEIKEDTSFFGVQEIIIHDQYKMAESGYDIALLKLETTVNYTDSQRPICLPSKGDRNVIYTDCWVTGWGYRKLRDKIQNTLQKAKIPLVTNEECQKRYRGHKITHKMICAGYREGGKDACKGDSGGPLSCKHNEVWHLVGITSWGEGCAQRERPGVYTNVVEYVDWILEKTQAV

[6] = Half life in human liver microsomes pretreated for 5 mins followed by NADPH addition by UV-LC/MS analysis; type: ADME, microsome
[7] = Clearance in dog at 0.2 to 0.5 mg/kg, po or 0.2 to 0.4 mg/kg, iv administered as cassette dose; type: ADME, organism-based, Canis lupus familiaris; details: in vivo; in short: as §1
[8] = Half life in dog at 0.2 to 0.5 mg/kg, po or 0.2 to 0.4 mg/kg, iv administered as cassette dose; type: ADME, organism-based, Canis lupus familiaris; details: in vivo; in short: as §1
[9] = biological target: Coagulation factor IX (Homo sapiens, UniProt P00740); experiment: Inhibition of human factor 9a
Coagulation factor IX, sequence (P00740 47-191 limits assumed): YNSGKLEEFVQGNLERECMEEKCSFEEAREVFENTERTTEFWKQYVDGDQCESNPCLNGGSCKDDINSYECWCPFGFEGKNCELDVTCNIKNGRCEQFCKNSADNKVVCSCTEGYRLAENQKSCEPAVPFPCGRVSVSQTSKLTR
Coagulation factor IX, sequence (P00740 227-461 limits assumed): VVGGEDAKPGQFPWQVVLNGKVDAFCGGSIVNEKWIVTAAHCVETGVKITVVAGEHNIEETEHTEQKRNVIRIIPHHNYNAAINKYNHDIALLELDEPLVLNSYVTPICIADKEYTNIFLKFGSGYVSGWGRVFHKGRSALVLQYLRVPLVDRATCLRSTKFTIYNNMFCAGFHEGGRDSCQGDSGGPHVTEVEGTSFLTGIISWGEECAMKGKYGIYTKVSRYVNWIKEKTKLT

[10] = biological target: Plasminogen (Homo sapiens, UniProt P00747); experiment: Inhibition of human plasmin
Plasminogen, sequence (P00747 97-580 limits assumed): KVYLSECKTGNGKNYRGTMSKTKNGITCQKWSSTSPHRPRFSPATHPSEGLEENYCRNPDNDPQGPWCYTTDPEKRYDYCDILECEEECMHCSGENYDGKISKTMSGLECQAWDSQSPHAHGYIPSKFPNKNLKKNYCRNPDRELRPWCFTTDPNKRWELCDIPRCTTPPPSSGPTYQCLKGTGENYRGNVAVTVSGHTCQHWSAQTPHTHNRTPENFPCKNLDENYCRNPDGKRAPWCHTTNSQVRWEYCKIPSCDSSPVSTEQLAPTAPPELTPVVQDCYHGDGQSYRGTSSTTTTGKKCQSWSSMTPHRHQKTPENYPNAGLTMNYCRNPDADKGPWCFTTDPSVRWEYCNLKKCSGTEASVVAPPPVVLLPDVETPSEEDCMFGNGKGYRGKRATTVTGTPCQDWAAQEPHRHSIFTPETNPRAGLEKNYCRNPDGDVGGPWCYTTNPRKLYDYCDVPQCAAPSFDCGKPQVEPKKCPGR
Plasminogen, sequence (P00747 581-810 limits assumed): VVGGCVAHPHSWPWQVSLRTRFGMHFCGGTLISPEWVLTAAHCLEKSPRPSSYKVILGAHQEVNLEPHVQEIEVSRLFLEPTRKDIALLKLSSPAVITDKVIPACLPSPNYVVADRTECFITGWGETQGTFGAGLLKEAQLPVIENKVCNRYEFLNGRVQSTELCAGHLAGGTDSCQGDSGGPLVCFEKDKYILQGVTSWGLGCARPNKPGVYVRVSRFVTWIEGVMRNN

[11] = biological target: Plasma kallikrein (Homo sapiens, UniProt P03952); experiment: Inhibition of human plasma kallikrein
Plasma kallikrein, sequence (P03952 20-390 limits assumed): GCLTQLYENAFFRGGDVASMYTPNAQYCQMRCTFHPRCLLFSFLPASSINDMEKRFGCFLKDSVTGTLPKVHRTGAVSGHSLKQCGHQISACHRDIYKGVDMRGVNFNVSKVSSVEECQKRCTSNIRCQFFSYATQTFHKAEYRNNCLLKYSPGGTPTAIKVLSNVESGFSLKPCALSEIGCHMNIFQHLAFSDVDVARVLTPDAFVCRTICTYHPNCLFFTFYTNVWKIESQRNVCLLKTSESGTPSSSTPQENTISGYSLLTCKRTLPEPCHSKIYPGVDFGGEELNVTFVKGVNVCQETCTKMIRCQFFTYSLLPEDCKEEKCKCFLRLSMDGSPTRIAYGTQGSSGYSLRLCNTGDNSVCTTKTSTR
Plasma kallikrein, sequence (P03952 391-638 limits assumed): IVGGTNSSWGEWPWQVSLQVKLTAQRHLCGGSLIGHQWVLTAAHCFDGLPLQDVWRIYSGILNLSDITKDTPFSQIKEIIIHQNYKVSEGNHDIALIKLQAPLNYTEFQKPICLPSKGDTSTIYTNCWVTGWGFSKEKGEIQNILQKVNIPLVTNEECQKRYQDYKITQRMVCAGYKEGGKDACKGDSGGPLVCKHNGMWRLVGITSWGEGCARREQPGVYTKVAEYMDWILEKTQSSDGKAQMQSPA

[12] = biological target: Trypsin (Homo sapiens, UniProt P07477+P07478+P35030); experiment: Inhibition of human trypsin; type: protein assay
[13] = biological target: Vitamin K-dependent protein C (Homo sapiens, UniProt P04070); experiment: Inhibition of human activated protein C
Vitamin K-dependent protein C, sequence (P04070 43-197 limits assumed): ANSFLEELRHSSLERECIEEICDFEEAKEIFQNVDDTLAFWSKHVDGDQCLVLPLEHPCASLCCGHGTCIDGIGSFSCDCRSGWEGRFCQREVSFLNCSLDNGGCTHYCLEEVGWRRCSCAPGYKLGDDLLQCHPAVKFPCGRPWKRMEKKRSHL
Vitamin K-dependent protein C, sequence (P04070 212-461 limits assumed): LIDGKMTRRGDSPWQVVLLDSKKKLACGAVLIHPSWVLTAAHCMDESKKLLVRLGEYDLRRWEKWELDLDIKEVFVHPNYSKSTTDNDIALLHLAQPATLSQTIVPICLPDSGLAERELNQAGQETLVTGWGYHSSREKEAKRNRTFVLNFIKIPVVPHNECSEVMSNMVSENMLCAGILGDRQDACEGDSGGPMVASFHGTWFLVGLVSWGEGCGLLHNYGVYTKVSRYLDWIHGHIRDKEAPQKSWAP

[14] = biological target: Prothrombin (Homo sapiens, UniProt P00734); experiment: Inhibition of human thrombin
[15] = biological target: Tissue-type plasminogen activator (Homo sapiens, UniProt P00750); experiment: Inhibition of human TPA
Tissue-type plasminogen activator, sequence (P00750 whole entry): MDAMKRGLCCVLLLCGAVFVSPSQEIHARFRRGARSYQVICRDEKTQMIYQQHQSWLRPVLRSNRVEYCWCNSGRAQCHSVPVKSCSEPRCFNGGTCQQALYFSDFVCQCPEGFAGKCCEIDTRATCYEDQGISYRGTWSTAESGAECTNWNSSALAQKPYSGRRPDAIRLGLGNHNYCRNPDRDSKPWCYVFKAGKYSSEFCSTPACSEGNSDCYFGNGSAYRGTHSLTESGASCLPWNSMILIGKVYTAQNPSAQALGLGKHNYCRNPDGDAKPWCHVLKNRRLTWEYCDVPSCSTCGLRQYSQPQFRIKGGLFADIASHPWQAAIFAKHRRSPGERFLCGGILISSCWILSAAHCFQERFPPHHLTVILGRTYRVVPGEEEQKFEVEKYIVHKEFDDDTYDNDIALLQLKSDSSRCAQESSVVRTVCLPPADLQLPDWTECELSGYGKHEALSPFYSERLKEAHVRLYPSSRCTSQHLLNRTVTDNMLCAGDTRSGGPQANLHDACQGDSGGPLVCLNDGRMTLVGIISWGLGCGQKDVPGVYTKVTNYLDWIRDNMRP

[16] = Inhibition of human chymotrypsin
[17] = biological target: Urokinase-type plasminogen activator (Homo sapiens, UniProt P00749); experiment: Inhibition of human urokinase
[18] = biological target: Coagulation factor X (Homo sapiens, UniProt P00742); experiment: Inhibition of human factor 10a
Coagulation factor X, sequence (P00742 41-179 limits assumed): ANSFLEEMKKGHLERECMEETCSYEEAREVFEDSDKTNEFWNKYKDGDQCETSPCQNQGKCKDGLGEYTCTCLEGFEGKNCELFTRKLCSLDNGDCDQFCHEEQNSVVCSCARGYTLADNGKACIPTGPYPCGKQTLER
Coagulation factor X, sequence (P00742 235-488 limits assumed): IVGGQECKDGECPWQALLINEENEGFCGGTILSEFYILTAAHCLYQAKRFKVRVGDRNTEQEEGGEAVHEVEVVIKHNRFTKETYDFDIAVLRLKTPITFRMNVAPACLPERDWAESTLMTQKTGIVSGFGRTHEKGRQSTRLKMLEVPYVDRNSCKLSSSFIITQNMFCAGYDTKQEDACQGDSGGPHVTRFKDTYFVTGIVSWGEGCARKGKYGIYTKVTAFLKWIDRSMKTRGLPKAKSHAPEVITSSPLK

[19] = biological target: T1, Coagulation factor VII (Homo sapiens, UniProt P08709); experiment: Inhibition of human factor 7a
T1 sequence (P08709 whole entry): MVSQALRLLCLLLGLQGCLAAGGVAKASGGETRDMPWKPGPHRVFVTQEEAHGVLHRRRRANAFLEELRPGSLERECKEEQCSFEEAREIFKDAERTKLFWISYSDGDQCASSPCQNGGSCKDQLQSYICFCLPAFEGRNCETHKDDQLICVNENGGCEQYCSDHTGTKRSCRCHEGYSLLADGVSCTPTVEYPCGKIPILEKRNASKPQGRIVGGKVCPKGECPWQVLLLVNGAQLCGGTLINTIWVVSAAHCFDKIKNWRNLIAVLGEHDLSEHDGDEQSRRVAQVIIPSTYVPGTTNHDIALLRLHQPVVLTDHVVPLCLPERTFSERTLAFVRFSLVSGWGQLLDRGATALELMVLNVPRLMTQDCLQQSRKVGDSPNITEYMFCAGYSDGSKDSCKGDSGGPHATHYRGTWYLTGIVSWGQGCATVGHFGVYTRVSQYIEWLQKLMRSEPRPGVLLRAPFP

Row | Compound | EC1.5 [1] [µM] | Vd [3] [L/kg] | bioavailability [4] [%] | Ki [5] [µM] | half-life [6] [min] | clearance [7] [mL/min/kg] | half-life [8] [min] | other results
1 | COC(=O)Nc1ccc(-c2nc([C@H](Cc3ccccc3)NC(=O)/C=C/c3cc(Cl)ccc3-n3cnnn3)[nH]c2Cl)cc1 | 5.3 |  |  |  |  |  |  | 
2 | COC(=O)Nc1ccc(-c2ccnc([C@H](Cc3ccccc3)NC(=O)/C=C/c3cc(Cl)ccc3-n3cnnn3)c2)cc1 | >40 |  |  |  |  |  |  | bioavailability [2]: 34%
3 | COC(=O)Nc1ccc(-c2cc([C@H](CC(=O)N3CC[C@@H](O)C3)NC(=O)/C=C/c3cc(Cl)ccc3-n3cnnn3)c(Cl)nn2)cc1 | 1.6 | 1.2 | < 3 | 0.0066 | 36 | 24.7 | 54 | 
4 | COC(=O)Nc1ccc(-c2cc([C@H](Cc3ccncc3)NC(=O)/C=C/c3cc(Cl)ccc3-n3cnnn3)nnc2Cl)cc1 | 6.2 |  |  | 0.012 | 2.8 |  |  | 
5 | COC(=O)Nc1ccc(-c2cc([C@H](Cc3ccccc3)NC(=O)/C=C/c3cc(Cl)ccc3-n3cnnn3)nnc2OC)cc1 | 50 |  |  | 0.036 |  |  |  | 
6 | COC(=O)Nc1ccc(-c2cc([C@H](Cc3ccccc3)NC(=O)/C=C/c3cc(Cl)ccc3-n3cnnn3)nnc2C(=O)O)cc1 | 32 |  |  | 0.011 |  |  |  | 
7 | COC(=O)Nc1ccc(-c2cc([C@H](Cc3ccccc3)NC(=O)/C=C/c3cc(Cl)ccc3-n3cnnn3)nnc2C)cc1 | 11 | 1.2 | 14 | 0.01 | 5.1 | 9.2 | 120 | Ki [9]: 39.3 µM; Ki [10]: > 53.4 µM; Ki [11]: 1.37 µM; Ki [12]: > 6.22 µM; Ki [13]: > 64.4 µM; Ki [14]: > 13.3 µM; Ki [15]: > 14.7 µM; Ki [16]: > 27.2 µM; Ki [17]: > 29.7 µM; Ki [18]: > 3 µM; Ki [19]: > 13.3 µM
8 | COC(=O)Nc1ccc(-c2cc([C@H](Cc3ccccc3)NC(=O)/C=C/c3cc(Cl)ccc3-n3cnnn3)c(Cl)nn2)cc1 | 2.2 | 2.1 | < 3 | 0.0019 | 31 | 15.5 | 108 | Ki [9]: 22 µM; Ki [10]: 4.49 µM; Ki [11]: 0.192 µM; Ki [12]: 3.73 µM; Ki [13]: 16.3 µM; Ki [14]: 10.6 µM; Ki [15]: 0.994 µM; Ki [16]: 29.6 µM; Ki [17]: 13.3 µM; Ki [18]: 1.94 µM; Ki [19]: 3.28 µM
9 | COC(=O)Nc1ccc(-c2cc([C@H](Cc3ccccc3)NC(=O)/C=C/c3cc(Cl)ccc3-n3cnnn3)cnn2)cc1 | 3.5 | 1.4 | < 3 | 0.0041 | 9.6 | 18.2 | 66 | 
10 | COC(=O)Nc1ccc(-c2cc([C@H](C[C@@H]3CCCN(C(C)=O)C3)NC(=O)/C=C/c3cc(Cl)ccc3-n3cnnn3)nnc2Cl)cc1 | 8.8 |  |  | 0.089 |  |  |  | 
11 | COC(=O)Nc1ccc(-c2cc([C@H](Cc3ccccc3)NC(=O)/C=C/c3cc(Cl)ccc3-n3cnnn3)c(=O)[nH]n2)cc1 | 19 |  |  | 0.022 |  |  |  | 
12 | COC(=O)Nc1ccc(-c2cc([C@H](Cc3ccccc3)NC(=O)/C=C/c3cc(Cl)ccc3-n3cnnn3)c(C)nn2)cc1 | 14 |  |  | 0.0061 |  |  |  | 
13 | COC(=O)Nc1ccc(-c2cc([C@H](Cc3cccc(F)c3)NC(=O)/C=C/c3cc(Cl)ccc3-n3cnnn3)nnc2Cl)cc1 | 17 |  |  | 0.01 | 12 |  |  | 
14 | COC(=O)Nc1ccc(-c2cc([C@H](Cc3ccccc3)NC(=O)/C=C/c3cc(Cl)ccc3-n3cnnn3)nnc2Cl)cc1 | 9.3 | 2.3 | 16 | 0.0096 | 8.6 | 6.3 | 426 | Ki [9]: > 73.7 µM; Ki [10]: 76.6 µM; Ki [11]: > 6 µM; Ki [12]: > 6.22 µM; Ki [13]: > 64.4 µM; Ki [14]: > 13.3 µM; Ki [15]: 10.1 µM; Ki [16]: > 27.2 µM; Ki [17]: > 29.7 µM; Ki [18]: 0.2 µM; Ki [19]: > 13.3 µM
15 | CNC(=O)c1nnc([C@H](Cc2ccccc2)NC(=O)/C=C/c2cc(Cl)ccc2-n2cnnn2)cc1-c1ccc(NC(=O)OC)cc1 | 45 |  |  | 0.031 |  |  |  | 
16 | COC(=O)Nc1ccc(-c2cnnc([C@H](Cc3ccccc3)NC(=O)/C=C/c3cc(Cl)ccc3-n3cnnn3)c2)cc1 | 14 | 1.3 | 18 | 0.007 | 9.1 | 8.9 | 108 | Ki [10]: 38.1 µM; Ki [11]: 0.268 µM; Ki [12]: > 6.22 µM; Ki [13]: 68 µM; Ki [14]: > 13.3 µM; Ki [15]: > 14.7 µM; Ki [16]: 11.9 µM; Ki [17]: > 29.7 µM; Ki [18]: 0.84 µM; Ki [19]: > 13.3 µM
17 | COC(=O)Nc1ccc(-c2cc([C@H](CC(=O)N3CC[C@@H](O)C3)NC(=O)/C=C/c3cc(Cl)ccc3-n3cnnn3)nnc2Cl)cc1 | 7.5 |  |  | 0.026 |  |  |  | 
18 | COC(=O)Nc1ccc(-c2cc([C@H](Cc3ccccc3)NC(=O)/C=C/c3cc(Cl)ccc3-n3cnnn3)n[nH]c2=O)cc1 | 11 |  |  | 0.01 |  |  |  | 
19 | COC(=O)Nc1ccc(-c2cc([C@H](Cc3ccc(F)cc3)NC(=O)/C=C/c3cc(Cl)ccc3-n3cnnn3)nnc2Cl)cc1 | 22 | 1.5 | 12 | 0.0093 | 20 | 5.1 | 402 | 
20 | COC(=O)Nc1ccc(-c2cc([C@H](CC(=O)N3CCN(C)CC3)NC(=O)/C=C/c3cc(Cl)ccc3-n3cnnn3)c(Cl)nn2)cc1 | 0.9 |  |  | 0.004 |  |  |  | 
